In ChEMBL document CHEMBL4257555, “Small molecule cores demonstrate non-competitive inhibition of lactate dehydrogenase” (Medchemcomm, 2018):
Activity calls are given as the source filed them. No cut-off for these calls is given here.

Experiments:
[1] = biological target: L-lactate dehydrogenase B chain (Sus scrofa) (UniProt P00336); assay: Inhibition of porcine heart LDH assessed as enzymatic hydride transfer lifetime using pyruvate as substrate and NADH as cofactor measured after 2 hrs by stopped flow spectrometric analysis (reference value: 3.73 +/- 0.0901 ms)
[2] = biological target: L-lactate dehydrogenase B chain (Sus scrofa) (UniProt P00336); assay: Binding affinity to porcine heart LDH at 2.14 mM measured every 2 mins for 10 mins by dynamic light scattering analysis
Summary of the method: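 DLS on filtered samples of 80 μN phLDH, 4 μM NADH and 2.14 mM inhibitor in 100 mM sodium phosphate pH 7.2 at room temperature. Autocorrelation functions and particle size distributions collected every 2 min for 10 min.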

[3] = biological target: L-lactate dehydrogenase B chain (Sus scrofa) (UniProt P00336); assay: Inhibition of oxamate binding to porcine heart LDH assessed as relative fluorescence intensity at 1000 uM using pyruvate as substrate and NADH as cofactor measured after 2 hrs by fluorescence spectra analysis (reference value: 0.775 +/- 0.013 a.u.)
[4] = biological target: L-lactate dehydrogenase B chain (Sus scrofa) (UniProt P00336); assay: Inhibition of oxamate binding to porcine heart LDH assessed as emission maximum at 1000 uM using pyruvate as substrate and NADH as cofactor measured after 2 hrs by fluorescence spectra analysis (reference value: 452.9 +/- 0.3 nanometer)
[5] = biological target: L-lactate dehydrogenase B chain (Sus scrofa) (UniProt P00336); assay: Inhibition of oxamate binding to porcine heart LDH assessed as relative fluorescence intensity at 961 uM using pyruvate as substrate and NADH as cofactor measured after 2 hrs by fluorescence spectra analysis (reference value: 0.775 +/- 0.013 a.u.)
[6] = biological target: L-lactate dehydrogenase B chain (Sus scrofa) (UniProt P00336); assay: Inhibition of oxamate binding to porcine heart LDH assessed as relative fluorescence intensity at 6 uM using pyruvate as substrate and NADH as cofactor measured after 2 hrs by fluorescence spectra analysis (reference value: 0.775 +/- 0.013 a.u.)
[7] = biological target: L-lactate dehydrogenase B chain (Sus scrofa) (UniProt P00336); assay: Inhibition of oxamate binding to porcine heart LDH assessed as emission maximum at 6 uM using pyruvate as substrate and NADH as cofactor measured after 2 hrs by fluorescence spectra analysis (reference value: 452.9 +/- 0.36 nanometer)
[8] = biological target: L-lactate dehydrogenase B chain (Sus scrofa) (UniProt P00336); assay: Inhibition of oxamate binding to porcine heart LDH assessed as emission maximum at 961 uM using pyruvate as substrate and NADH as cofactor measured after 2 hrs by fluorescence spectra analysis (reference value: 452.9 +/- 0.3 nanometer)
[9] = biological target: L-lactate dehydrogenase B chain (Sus scrofa) (UniProt P00336); assay: Inhibition of oxamate binding to porcine heart LDH assessed as relative fluorescence intensity at 35 uM using pyruvate as substrate and NADH as cofactor measured after 2 hrs by fluorescence spectra analysis (reference value: 0.775 +/- 0.013 a.u.)
[10] = biological target: L-lactate dehydrogenase B chain (Sus scrofa) (UniProt P00336); assay: Inhibition of oxamate binding to porcine heart LDH assessed as emission maximum at 35 uM using pyruvate as substrate and NADH as cofactor measured after 2 hrs by fluorescence spectra analysis (reference value: 452.9 +/- 0.3 nanometer)
[11] = biological target: L-lactate dehydrogenase B chain (Sus scrofa) (UniProt P00336); assay: Activation of porcine heart LDH at 1 mM using pyruvate as substrate and NADH as cofactor measured after 2 hrs by stopped-flow spectrometric method relative to control
Summary of the method: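 Pig heart LDH buffer-exchanged into 100 mM sodium phosphate pH 7.2, then preincubated 2 h at 4 °C with inhibitor. Final: 5 nN enzyme, 100 μM NADH, 300 μM sodium pyruvate, 37 °C. Stopped-flow mixing of enzyme:NADH:inhibitor with pyruvate, NADH loss read at 340 nm. Initial rates are linear fits averaged over five shots and expressed relative to uninhibited enzyme.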

CC(=O)Nc1cccc(O)c1 [12] = assay: (§1) Mixed inhibition of porcine heart LDH assessed as apparent Km for substrate at 300 uM using pyruvate as substrate and NADH as cofactor measured after 2 hrs by Michaelis-Menten plot analysis (reference value: 73 +/- 10 uM); details: Sus scrofa
NC(=O)c1cc(O)cc(O)c1 [13] = assay: as §1; details: Sus scrofa
CC(=O)Nc1cccc(O)c1 [14] = assay: Mixed inhibition of porcine heart LDH assessed as substrate Kcat at 100 uM using pyruvate as substrate and NADH as cofactor measured after 2 hrs by Michaelis-Menten plot analysis (reference value: 232 +/- 13 /sec); details: Sus scrofa
NC(=O)c1cc(O)cc(O)c1 [15] = assay: Mixed inhibition of porcine heart LDH assessed as substrate Kcat at 25 uM using pyruvate as substrate and NADH as cofactor measured after 2 hrs by Michaelis-Menten plot analysis (reference value: 319 +/- 8 /sec); details: Sus scrofa
NC(=O)c1cc(O)cc(O)c1 [16] = assay: Mixed inhibition of porcine heart LDH assessed as substrate Kcat at 10 uM using pyruvate as substrate and NADH as cofactor measured after 2 hrs by Michaelis-Menten plot analysis (reference value: 319 +/- 8 /sec); details: Sus scrofa
CC(=O)Nc1cccc(O)c1 [17] = assay: Non-competitive inhibition of porcine heart LDH assessed as Kcat for cofactor at 50 uM using pyruvate as substrate and NADH as cofactor measured after 2 hrs by Michaelis-Menten plot analysis (reference value: 221 +/- 10 /sec); details: Sus scrofa
CC(=O)Nc1cccc(O)c1 [18] = assay: (§2) Mixed inhibition of porcine heart LDH assessed as apparent Km for substrate at 10 uM using pyruvate as substrate and NADH as cofactor measured after 2 hrs by Michaelis-Menten plot analysis (reference value: 73 +/- 10 uM); details: Sus scrofa
NC(=O)c1cc(O)cc(O)c1 [19] = assay: as §2; details: Sus scrofa
CC(=O)Nc1cccc(O)c1 [20] = assay: Mixed inhibition of porcine heart LDH assessed as substrate Kcat at 10 uM using pyruvate as substrate and NADH as cofactor measured after 2 hrs by Michaelis-Menten plot analysis (reference value: 232 +/- 13 /sec); details: Sus scrofa
CC(=O)Nc1cccc(O)c1 [21] = assay: (§3) Mixed inhibition of porcine heart LDH assessed as apparent Km for substrate at 25 uM using pyruvate as substrate and NADH as cofactor measured after 2 hrs by Michaelis-Menten plot analysis (reference value: 73 +/- 10 uM); details: Sus scrofa
NC(=O)c1cc(O)cc(O)c1 [22] = assay: as §3; details: Sus scrofa
CC(=O)Nc1cccc(O)c1 [23] = assay: Mixed inhibition of porcine heart LDH assessed as substrate Kcat at 50 uM using pyruvate as substrate and NADH as cofactor measured after 2 hrs by Michaelis-Menten plot analysis (reference value: 232 +/- 13 /sec); details: Sus scrofa
CC(=O)Nc1cccc(O)c1 [24] = assay: Mixed inhibition of porcine heart LDH assessed as substrate Kcat at 300 uM using pyruvate as substrate and NADH as cofactor measured after 2 hrs by Michaelis-Menten plot analysis (reference value: 232 +/- 13 /sec); details: Sus scrofa
NC(=O)c1cc(O)cc(O)c1 [25] = assay: Mixed inhibition of porcine heart LDH assessed as substrate Kcat at 100 uM using pyruvate as substrate and NADH as cofactor measured after 2 hrs by Michaelis-Menten plot analysis (reference value: 319 +/- 8 /sec); details: Sus scrofa
CC(=O)Nc1cccc(O)c1 [26] = assay: Non-competitive inhibition of porcine heart LDH assessed as apparent Km for cofactor at 50 uM using pyruvate as substrate and NADH as cofactor measured after 2 hrs by Michaelis-Menten plot analysis (reference value: 8 +/- 2 uM); details: Sus scrofa
CC(=O)Nc1cccc(O)c1 [27] = assay: Non-competitive inhibition of porcine heart LDH assessed as Kcat for cofactor at 300 uM using pyruvate as substrate and NADH as cofactor measured after 2 hrs by Michaelis-Menten plot analysis (reference value: 221 +/- 10 /sec); details: Sus scrofa
CC(=O)Nc1cccc(O)c1 [28] = assay: (§4) Mixed inhibition of porcine heart LDH assessed as apparent Km for substrate at 100 uM using pyruvate as substrate and NADH as cofactor measured after 2 hrs by Michaelis-Menten plot analysis (reference value: 73 +/- 10 uM); details: Sus scrofa
NC(=O)c1cc(O)cc(O)c1 [29] = assay: as §4; details: Sus scrofa
NC(=O)c1cc(O)cc(O)c1 [30] = assay: Mixed inhibition of porcine heart LDH assessed as substrate Kcat at 50 uM using pyruvate as substrate and NADH as cofactor measured after 2 hrs by Michaelis-Menten plot analysis (reference value: 319 +/- 8 /sec); details: Sus scrofa
NC(=O)c1cc(O)cc(O)c1 [31] = assay: Mixed inhibition of porcine heart LDH assessed as substrate Kcat at 300 uM using pyruvate as substrate and NADH as cofactor measured after 2 hrs by Michaelis-Menten plot analysis (reference value: 319 +/- 8 /sec); details: Sus scrofa
CC(=O)Nc1cccc(O)c1 [32] = assay: (§5) Mixed inhibition of porcine heart LDH assessed as apparent Km for substrate at 50 uM using pyruvate as substrate and NADH as cofactor measured after 2 hrs by Michaelis-Menten plot analysis (reference value: 73 +/- 10 uM); details: Sus scrofa
NC(=O)c1cc(O)cc(O)c1 [33] = assay: as §5; details: Sus scrofa
CC(=O)Nc1cccc(O)c1 [34] = assay: Mixed inhibition of porcine heart LDH assessed as substrate Kcat at 25 uM using pyruvate as substrate and NADH as cofactor measured after 2 hrs by Michaelis-Menten plot analysis (reference value: 232 +/- 13 /sec); details: Sus scrofa
CC(=O)Nc1cccc(O)c1 [35] = assay: Non-competitive inhibition of porcine heart LDH assessed as apparent Km for cofactor at 300 uM using pyruvate as substrate and NADH as cofactor measured after 2 hrs by Michaelis-Menten plot analysis (reference value: 8 +/- 2 uM); details: Sus scrofa

L-lactate dehydrogenase B chain (Sus scrofa), P00336, sequence (P00336 whole entry): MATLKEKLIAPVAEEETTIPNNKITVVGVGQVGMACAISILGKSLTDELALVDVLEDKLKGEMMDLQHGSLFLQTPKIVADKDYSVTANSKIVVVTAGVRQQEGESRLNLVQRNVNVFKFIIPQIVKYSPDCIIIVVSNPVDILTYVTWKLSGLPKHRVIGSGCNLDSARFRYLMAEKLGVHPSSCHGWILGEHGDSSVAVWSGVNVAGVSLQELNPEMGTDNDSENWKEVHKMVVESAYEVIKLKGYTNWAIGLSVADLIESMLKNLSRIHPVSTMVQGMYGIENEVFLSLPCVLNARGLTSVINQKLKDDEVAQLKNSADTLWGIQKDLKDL
L-lactate dehydrogenase B chain (Sus scrofa), sequence (P00336 whole entry): as above

CC(=O)Nc1cccc(O)c1
TIME [1]: 1.09e-06 h
Activity [2]: Active
RFU [3]: 0.793 a.u.
Activity [4]: 449 nm

CC(=O)Nc1ccccc1
Activity [2]: Active

NC(=O)c1cc(O)cc(O)c1
RFU [5]: 0.773 a.u.
RFU [6]: 0.764 a.u.
Activity [2]: Active
Activity [7]: 453 nm
Activity [8]: 455 nm
RFU [9]: 0.759 a.u.
Activity [10]: 453 nm

N[C@@H](Cc1c[nH]c2ccccc12)C(=O)O
Activity [11]: < 24%

L-lactate dehydrogenase B chain (Sus scrofa), P00336
Km (CC(=O)Nc1cccc(O)c1 [12]): 133 µM
Km (NC(=O)c1cc(O)cc(O)c1 [13]): 111 µM
kcat (CC(=O)Nc1cccc(O)c1 [14]): 211 s⁻¹
kcat (NC(=O)c1cc(O)cc(O)c1 [15]): 229 s⁻¹
kcat (NC(=O)c1cc(O)cc(O)c1 [16]): 281 s⁻¹
kcat (CC(=O)Nc1cccc(O)c1 [17]): 190 s⁻¹
Km (CC(=O)Nc1cccc(O)c1 [18]): 98 µM
Km (NC(=O)c1cc(O)cc(O)c1 [19]): 87 µM
kcat (CC(=O)Nc1cccc(O)c1 [20]): 211 s⁻¹
Km (CC(=O)Nc1cccc(O)c1 [21]): 98 µM
Km (NC(=O)c1cc(O)cc(O)c1 [22]): 90 µM
kcat (CC(=O)Nc1cccc(O)c1 [23]): 175 s⁻¹
kcat (CC(=O)Nc1cccc(O)c1 [24]): 132 s⁻¹
kcat (NC(=O)c1cc(O)cc(O)c1 [25]): 216 s⁻¹
Km (CC(=O)Nc1cccc(O)c1 [26]): 7 µM
kcat (CC(=O)Nc1cccc(O)c1 [27]): 191 s⁻¹
Km (CC(=O)Nc1cccc(O)c1 [28]): 163 µM
Km (NC(=O)c1cc(O)cc(O)c1 [29]): 116 µM
kcat (NC(=O)c1cc(O)cc(O)c1 [30]): 242 s⁻¹
kcat (NC(=O)c1cc(O)cc(O)c1 [31]): 176 s⁻¹
Km (CC(=O)Nc1cccc(O)c1 [32]): 155 µM
Km (NC(=O)c1cc(O)cc(O)c1 [33]): 102 µM
kcat (CC(=O)Nc1cccc(O)c1 [34]): 190 s⁻¹
Km (CC(=O)Nc1cccc(O)c1 [35]): 7 µM
